From ChEMBL document CHEMBL1142303, “Imidazo[2,1-b]thiazole system: a scaffold endowing dihydropyridines with selective cardiodepressant activity” (J Med Chem, 2008)
The source made the active and inactive calls. No cut-off for these calls is given here.

How the values were obtained:
Cavia porcellus [1] = species: Cavia porcellus; experiment: Chronotropic activity at L type calcium channel in guinea pig right atrium assessed as decrease in spontaneous beating at 10 uM relative to control; assay type: tissue-based; parameters: scale not given: the % may be the effect or the level left; settings: Cardiac atrium
Cavia porcellus [2] = species: Cavia porcellus; experiment: Inotropic activity at L type calcium channel in guinea pig left atrium assessed as decrease in tension at 1 uM relative to control; assay type: tissue-based; parameters: scale not given: the % may be the effect or the level left; settings: Cardiac atrium
Cavia porcellus [3] = species: Cavia porcellus; experiment: Activity at L type calcium channel in K+ depolarized guinea pig aortic strip assessed as inhibition of calcium induced contraction at 50 uM; assay type: tissue-based; parameters: scale not given: the % may be the effect or the level left; settings: Aorta
In short: (§1)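 Guinea-pig aortic strips depolarized with 80 mM K+. Drugs added cumulatively. Readout is percent inhibition of calcium-induced contraction, n = 5–6. Control versus treated values tested at each concentration by Student's t-test, P < 0.05.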

Cavia porcellus [4] = species: Cavia porcellus; experiment: Activity at L type calcium channel in K+ depolarized guinea pig longitudinal smooth muscle assessed as inhibition of calcium induced contraction at 100 uM; parameters: scale not given: the % may be the effect or the level left
Cavia porcellus [5] = species: Cavia porcellus; experiment: Activity at L type calcium channel in K+ depolarized guinea pig aortic strip assessed as inhibition of calcium induced contraction at 100 uM; assay type: tissue-based; parameters: scale not given: the % may be the effect or the level left; settings: Aorta; in short: as §1
Cavia porcellus [6] = species: Cavia porcellus; experiment: Inotropic activity at L type calcium channel in guinea pig left atrium assessed as decrease in tension at 10 uM relative to control; assay type: tissue-based; parameters: scale not given: the % may be the effect or the level left; settings: Cardiac atrium
Cavia porcellus [7] = species: Cavia porcellus; experiment: Chronotropic activity at L type calcium channel in guinea pig right atrium assessed as decrease in spontaneous beating at 100 uM relative to control; assay type: tissue-based; parameters: scale not given: the % may be the effect or the level left; settings: Cardiac atrium
[8] = Inotropic activity at L type calcium channel in guinea pig left atrium assessed as decrease in tension; assay type: tissue-based; settings: Cavia porcellus, Cardiac atrium
In short: (§2)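 Guinea-pig atria: left atrium driven at 1 Hz for inotropy, spontaneously beating right atrium for chronotropy. Increasing cumulative doses, readout is percent decrease. EC50 (inotropic) and EC30 (chronotropic) by Litchfield–Wilcoxon probit analysis on log concentration–response curves, n = 6–7. Not calculated when the maximum effect was below 50%.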

[9] = Activity at L type calcium channel in K+ depolarized guinea pig longitudinal smooth muscle assessed as inhibition of calcium induced contraction; parameters: species or system Cavia porcellus
Cavia porcellus [10] = species: Cavia porcellus; experiment: Inotropic activity at L type calcium channel in guinea pig left atrium assessed as decrease in tension at 5 uM relative to control; assay type: tissue-based; parameters: scale not given: the % may be the effect or the level left; settings: Cardiac atrium
Cavia porcellus [11] = species: Cavia porcellus; experiment: Chronotropic activity at L type calcium channel in guinea pig right atrium assessed as decrease in spontaneous beating at 5 uM relative to control; assay type: tissue-based; parameters: scale not given: the % may be the effect or the level left; settings: Cardiac atrium
Cavia porcellus [12] = species: Cavia porcellus; experiment: Inotropic activity at L type calcium channel in guinea pig left atrium assessed as decrease in tension at 50 uM relative to control; assay type: tissue-based; parameters: scale not given: the % may be the effect or the level left; settings: Cardiac atrium
Cavia porcellus [13] = species: Cavia porcellus; experiment: Chronotropic activity at L type calcium channel in guinea pig right atrium assessed as decrease in spontaneous beating; assay type: tissue-based; settings: Cardiac atrium; in short: as §2
[14] = Displacement of (+)-[5-methyl-3H][…] from L type calcium channel in guinea pig heart ventricles; parameters: species or system Cavia porcellus
In short: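 Guinea-pig ventricular membranes incubated with 0.5 nM (+)-[5-methyl-3H]PN200-110 and test compounds at 0.1–50 µM in a competitive radioligand assay. Ki and IC50 reported as mean ± S.E.M. Student's t-test, significance P < 0.001.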

Cavia porcellus [15] = species: Cavia porcellus; experiment: Activity at L type calcium channel in K+ depolarized guinea pig longitudinal smooth muscle assessed as inhibition of calcium induced contraction at 5 uM; parameters: scale not given: the % may be the effect or the level left
Cavia porcellus [16] = species: Cavia porcellus; experiment: Activity at L type calcium channel in K+ depolarized guinea pig longitudinal smooth muscle assessed as inhibition of calcium induced contraction at 1 uM; parameters: scale not given: the % may be the effect or the level left
HEK293 = experiment: Displacement of (+)-[5-methyl-3H][…] from L type calcium channel Cav1.2b in rabbit expressed in HEK293 cells; assay type: cell-based; settings: Oryctolagus cuniculus
In short: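 Intact HEK-293 cells transfected with rabbit Cav1.2a (α1C-a) or Cav1.2b (α1C-b) plasmid, labelled with (+)-[5-methyl-3H]PN200-110. Nonspecific binding about 10–20% of total. IC50 is mean ± S.E.M. of three independent experiments.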

Cavia porcellus [17] = species: Cavia porcellus; experiment: Inotropic activity at L type calcium channel in guinea pig left atrium assessed as decrease in tension at 100 uM relative to control; assay type: tissue-based; parameters: scale not given: the % may be the effect or the level left; settings: Cardiac atrium
Cavia porcellus [18] = species: Cavia porcellus; experiment: Activity at L type calcium channel in K+ depolarized guinea pig longitudinal smooth muscle assessed as inhibition of calcium induced contraction at 10 uM; parameters: scale not given: the % may be the effect or the level left
Cavia porcellus [19] = species: Cavia porcellus; experiment: Chronotropic activity at L type calcium channel in guinea pig right atrium assessed as decrease in spontaneous beating at 50 uM relative to control; assay type: tissue-based; parameters: scale not given: the % may be the effect or the level left; settings: Cardiac atrium
Cavia porcellus [20] = species: Cavia porcellus; experiment: Activity at L type calcium channel in K+ depolarized guinea pig longitudinal smooth muscle assessed as inhibition of calcium induced contraction at 0.1 uM; parameters: scale not given: the % may be the effect or the level left
Cavia porcellus [21] = species: Cavia porcellus; experiment: Activity at L type calcium channel in K+ depolarized guinea pig aortic strip assessed as inhibition of calcium induced contraction at 10 uM; assay type: tissue-based; parameters: scale not given: the % may be the effect or the level left; settings: Aorta; in short: as §1

SMILES	EC50 [8] [nM]	IC50 [9] [nM]	Activity (Cavia porcellus [1]) [%]	Activity (Cavia porcellus [5]) [%]	Activity (Cavia porcellus [10]) [%]	EC30 (Cavia porcellus [13]) [nM]	also measured
COC(=O)C1=C(C)NC(C)=C(C(=O)OC)C1c1c(C(F)(F)F)nc2sc(C)cn12	–	–	36	–	–	–	Activity (Cavia porcellus [2]): 46%; Activity (Cavia porcellus [3]): 28%
COC(=O)C1=C(C)NC(C)=C(C(=O)OC)C1c1c(-c2c(OC)ccc(OC)c2[N+](=O)[O-])nc2sc(C)cn12	93	–	–	27	71	–	Activity (Cavia porcellus [7]): 47%
COC(=O)C1=C(C)NC(C)=C(C(=O)OC)C1c1c(-c2cccc(OC(F)(F)F)c2)nc2sccn12	830	–	–	26	–	1180	Activity (Cavia porcellus [11]): 69%; Activity (Cavia porcellus [12]): 86%
COC(=O)C1=C(C)NC(C)=C(C(=O)OC)C1c1c(-c2ccccc2)nc2scc(C)n12	830	–	–	–	–	640	Activity (Cavia porcellus [11]): 88%; Activity (Cavia porcellus [17]): 59%; Activity (Cavia porcellus [3]): 30%
COC(=O)C1=C(C)NC(C)=C(C(=O)OC)C1c1c(-c2cc(OC)c([N+](=O)[O-])cc2OC)nc2sccn12	54	2560	67	–	54	3970	Activity (Cavia porcellus [18]): 97%; Activity (Cavia porcellus [3]): 35%
COC(=O)C1=C(C)NC(C)=C(C(=O)OC)C1c1c(-c2c(OC)ccc(OC)c2[N+](=O)[O-])nc2sc(Cl)cn12	–	–	–	32	–	11200	Activity (Cavia porcellus [7]): 64%; Activity (Cavia porcellus [2]): 42%
COC(=O)C1=C(C)NC(C)=C(C(=O)OC)C1c1c(Cl)nc2sc(C)c(C)n12	81	–	–	–	73	–	Activity (Cavia porcellus [11]): 29%; Activity (Cavia porcellus [21]): 29%

More lines, main results first:

EC50 [8] [nM]	IC50 [9] [nM]	SMILES	Activity (Cavia porcellus [1]) [%]	Activity (Cavia porcellus [5]) [%]	Activity (Cavia porcellus [10]) [%]	EC30 (Cavia porcellus [13]) [nM]	also measured
360	11000	COC(=O)C1=C(C)NC(C)=C(C(=O)OC)C1c1c(-c2c(OC)ccc(OC)c2[N+](=O)[O-])nc2sccn12	–	17	–	–	Activity (Cavia porcellus [4]): 86%; Activity (Cavia porcellus [6]): 71%; Activity (Cavia porcellus [7]): 12%
75	1950	COC(=O)C1=C(C)NC(C)=C(C(=O)OC)C1c1c(-c2ccccc2OC(F)(F)F)nc2sccn12	47	47	67	–	Log Ki [14]: -6.8; Activity (Cavia porcellus [15]): 81%
26	240	COC(=O)C1=C(C)NC(C)=C(C(=O)OC)C1c1c(-c2cc(OC)c([N+](=O)[O-])cc2OC)nc2sc(C)cn12	87	32	75	2110	Activity (Cavia porcellus [16]): 94%; Log Ki [14]: < -5; Activity (HEK293): inactive
1240	–	COC(=O)C1=C(C)NC(C)=C(C(=O)OC)C1c1c(-c2ccc(OC)cc2OC)nc2sccn12	55	42	–	5880	Activity (Cavia porcellus [12]): 71%
310	–	COC(=O)C1=C(C)NC(C)=C(C(=O)OC)C1c1c(-c2cccc(C(F)(F)F)c2)nc2sccn12	78	–	–	1900	Activity (Cavia porcellus [12]): 89%; Activity (Cavia porcellus [3]): 27%
1340	–	COC(=O)C1=C(C)NC(C)=C(C(=O)OC)C1c1c(-c2cc(OC)c(OC)cc2[N+](=O)[O-])nc2sccn12	–	35	–	6970	Activity (Cavia porcellus [12]): 91%; Activity (Cavia porcellus [19]): 90%
1970	–	COC(=O)C1=C(C)NC(C)=C(C(=O)OC)C1c1c(-c2ccccc2OC)nc2sccn12	–	28	–	1990	Activity (Cavia porcellus [17]): 54%; Activity (Cavia porcellus [7]): 95%
1900	83	COC(=O)C1=C(C)NC(C)=C(C(=O)OC)C1c1c(-c2cccc(OC)c2)nc2sccn12	–	–	–	550	Activity (Cavia porcellus [11]): 94%; Activity (Cavia porcellus [17]): 90%; Activity (Cavia porcellus [20]): 51%; Activity (Cavia porcellus [21]): 48%
